High-throughput results from PubChem BioAssay.
KDM4C inh: blocks human GASC-1 (KDM4C) demethylase activity | GST-KDM4C 2-372, H3K9me3 peptide, LANCE TR-FRET | inhibition, % at 12.5 µM | 96,000 compounds, 0.15% hits;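 active means mean replicate inhibition above about 25%, with at least 55% of replicates also reaching it, limit read from the data, passing the limit was not always enough; inconclusive means only one of those two conditions met; inactive means neither condition met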
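reagent = H3K9me3 peptide substrate, Fe(II), 2-oxoglutarate | system = GST-tagged GASC-1 (JMJD2C) catalytic fragment, aa 2-372 | amount = enzyme final amount 10 nM | read-out = Fall in 671/618 emission ratio as inhibition | medium = HEPES buffer, pH 7.5, plus ascorbate | schedule = 30 min reaction, 60 min detection, RT | measured by = LANCE TR-FRET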
IDH1 mut inh: inhibitors of human IDH1 R132H | inhibition, % at 10 µM | 70,000 compounds, 0.18% hits | IDH1 R132H reductase, diaphorase/resazurin fluorescence, 60 min | O75874 | AID 624101; in the data active means inhibition above about 34%; inconclusive means no clear call, values can overlap the other calls; inactive means below about 11%;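 further: 0% = DMSO and 100% = no enzyme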
Target sequence (O75874 whole entry R132H): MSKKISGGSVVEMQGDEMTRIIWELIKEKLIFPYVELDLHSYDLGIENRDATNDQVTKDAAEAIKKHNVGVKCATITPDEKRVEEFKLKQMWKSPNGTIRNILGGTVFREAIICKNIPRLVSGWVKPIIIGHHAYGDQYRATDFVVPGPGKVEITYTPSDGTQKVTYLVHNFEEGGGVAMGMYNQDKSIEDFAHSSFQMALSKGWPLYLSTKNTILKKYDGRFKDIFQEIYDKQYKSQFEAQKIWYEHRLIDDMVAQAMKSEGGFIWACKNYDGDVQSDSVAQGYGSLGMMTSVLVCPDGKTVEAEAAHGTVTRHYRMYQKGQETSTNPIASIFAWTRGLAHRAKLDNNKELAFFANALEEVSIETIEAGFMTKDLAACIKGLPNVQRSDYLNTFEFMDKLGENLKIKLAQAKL
T cruzi growth-1: blocks T. cruzi growth in NIH3T3 culture; inhibition, % at 8.34 µM; 77,000 compounds, 5.9% hits; T. cruzi beta-gal in NIH3T3, GalScreen luminescence, 90 h;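 active means mean inhibition above about 93%, with at least 55% of replicates each passing it, limit read from the data, passing the limit was not always enough; inconclusive means only one of those two conditions holds; inactive means neither condition holds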
T cruzi growth-2: Trypanosoma cruzi proliferation inhibition | shares compounds with T cruzi growth-1 | T. cruzi beta-gal in NIH3T3, GalScreen luminescence, 90 h | inhibition, % at 8.35 µM | 5,600 compounds, 72% hits;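 active means mean replicate inhibition above about 95% and at least 55% of replicates individually reaching it, limit read from the data; inconclusive means only one of the two criteria is met; inactive means neither criterion is met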
T cruzi growth-3: Trypanosoma cruzi proliferation inhibition. shares compounds with T cruzi growth-1. T. cruzi beta-gal in NIH3T3, GalScreen luminescence, 90 h. inhibition, % at 2.09 µM. 5,600 compounds, 21% hits. AID 651740;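 active means mean inhibition above about 95%, with at least 55% of replicates also reaching it, limit read from the data; inconclusive means meets just one of the two conditions; inactive means meets neither condition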;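 further: plate controls were neutral control median for no effect and positive control median for full effect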
NIH3T3 tox: kills mouse NIH/3T3 fibroblasts | shares compounds with T cruzi growth-1 | NIH/3T3 viability, CellTiter-Glo ATP luminescence, 90 h | 5,600 compounds, 14% hits | cytotoxicity (signal decrease), % at 8.35 µM;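 active means mean signal decrease across replicates above about 35% based on untreated-well scatter, with enough replicates individually passing, limit read from the data; inconclusive means no rule stated though some were filed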;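 further: 0% = median of neutral control wells and 100% = median of positive control wells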
3T3 cytotox 2: NIH/3T3 (mouse) viability loss | inhibition, % at 24.9 µM | 5,600 compounds, 56% hits | shares compounds with T cruzi growth-1 | NIH/3T3 viability, CellTiter-Glo ATP luminescence, 90 h;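 active means mean loss of cell viability signal at or above a set limit, and enough replicates individually reaching it; inconclusive means meets only the mean limit or only the replicate share; inactive means meets neither condition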;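 further: 0% = median of neutral control wells and 100% = median of positive control wells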
An asterisk follows results filed as active; ? = inconclusive; . = no result given; + = active, no number. The entries come from a sample that favours hits as a whole.

SMILES	KDM4C inh	IDH1 mut inh	T cruzi growth-1	T cruzi growth-2	T cruzi growth-3	NIH3T3 tox	3T3 cytotox 2
COc1cccc(C#Cc2ccc([C@@H]3[C@@H](CO)N(C(=O)C4CCC4)[C@H]3C#N)cc2)c1	-1.1	.	90.2	.	.	.	.
C[C@@H]1CCCCO[C@@H](CN(C)C(=O)C2CCCCC2)[C@@H](C)CN([C@@H](C)CO)C(=O)c2cc(N(C)C)ccc2O1	6.6	.	46.6	.	.	.	.
O=C(O)CCCCCC(=O)NN=C1CCCCCCC1	.	1.0	.	.	.	.	.
C[C@]12CCC3C(CC[C@@H]4C[C@H](O)CC[C@]34C)C1CC[C@]2(O)C(=O)CO (stereo partly specified)	.	0.3	.	.	.	.	.
COc1ccccc1C#Cc1ccc([C@@H]2[C@@H](C#N)N(C(=O)C3CCCCC3)[C@@H]2CO)cc1	-5.1	.	.	.	.	.	.
CNC[C@H]1OCCCC[C@H](C)Oc2ccc(NS(=O)(=O)c3ccc(C)cc3)cc2C(=O)N([C@@H](C)CO)C[C@@H]1C	6.9	6.3	102.2*	-10.1	-12.3	1.1	11.2
COc1cccc(-c2ccc([C@H]3[C@H](C#N)N(C(=O)Cc4ccncc4)[C@H]3CO)cc2)c1	0.3	.	?	101.8*	58.5	12.7	52.2*
CCCC(=O)Nc1ccc2c(c1)OC[C@H](C)N(C(=O)c1cccnc1)C[C@@H](C)[C@@H](OC)CN(C)C2=O	12.4	-0.3	12.7	.	.	.	.
COc1ccc(S(=O)(=O)N(C)C[C@H]2Oc3cc(C#CC4CCCCC4)ccc3S(=O)(=O)N([C@H](C)CO)C[C@@H]2C)cc1	1.5	.	82.9	.	.	.	.
COc1ccc(S(=O)(=O)N(C)C[C@@H]2Oc3ccc(NC(=O)Cn4cnnn4)cc3C(=O)N([C@@H](C)CO)C[C@H]2C)cc1	-2.0	1.0	-15.1	.	.	.	.
CC(C)C#Cc1ccc([C@H]2[C@H](C#N)N(C(=O)C3CCC3)[C@H]2CO)cc1	-3.4	.	96.5*	107.9*	30.7	0.2	5.9
O=C(Nc1cccc(F)c1)N1CCCCN2[C@H](CO)[C@H](c3ccc(-c4ccncc4)cc3)[C@@H]2C1	0.8	.	107.8*	99.6*	37.8	6.9	8.4
CN(CC(=O)Nc1ccccc1C(C)(C)C)S(=O)(=O)c1ccc(Cl)cc1	.	-0.2	.	.	.	.	.
CCCC#Cc1ccc([C@@H]2[C@@H](C#N)N(C(=O)C3CCC3)[C@@H]2CO)cc1	0.1	.	99.4*	98.9*	28.1	29.8	32.8*
C[C@H](CO)N1C[C@H](C)[C@@H](CN(C)C(=O)C2CCCCC2)OCCCC[C@H](C)Oc2ccc(NC(=O)Nc3ccc(C(F)(F)F)cc3)cc2C1=O	0.2	2.2	120.2*	97.4*	109.9*	4.3	18.5
Cc1ccc(-c2ccc([C@H]3[C@H]4CN(C(=O)Nc5cccc(F)c5)CCCCN4[C@H]3CO)cc2)cc1	-2.0	.	72.1	.	.	.	.
N#C[C@@H]1[C@@H](c2ccc(C#Cc3ccc(F)cc3)cc2)[C@H](CO)N1C(=O)C1CCCC1	-4.3	.	91.7	.	.	.	.
COc1cc(/C=N/NC(=O)c2ccccn2)c(Br)cc1O	.	-0.1	.	.	.	.	.
CCCC#Cc1ccc([C@H]2[C@@H](C#N)N(C(=O)C3CCCC3)[C@H]2CO)cc1	-1.7	.	98.1*	89.6	105.8*	1.4	43.2*
CCCc1cc(=O)[nH]c(SCC(=O)Nc2ccccc2C)n1	.	0.1	.	.	.	.	.
O=C(CSc1nc(-c2ccccc2)cc(C(F)(F)F)n1)c1ccc(Br)cc1	.	-0.2	.	.	.	.	.
CO[C@H]1CN(C)C(=O)c2cc(NC(=O)C3CC3)ccc2OC[C@H](C)N(Cc2cccc(F)c2)C[C@H]1C	-0.4	-0.1	63.4	.	.	.	.
C[C@H](CO)N1C[C@H](C)[C@@H](CN(C)S(=O)(=O)c2ccc(Cl)cc2)Oc2c(NC(=O)Nc3ccc(C(F)(F)F)cc3)cccc2C1=O	.	0.9	?	90.1	111.3*	46.1*	104.9*
COc1ccc(-c2ccc3c(c2)O[C@@H](CN(C)C(=O)c2ccccc2F)[C@@H](C)CN([C@@H](C)CO)S3(=O)=O)cc1	-2.0	-0.5	84.3	.	.	.	.
Cc1ccc(S(=O)(=O)Nc2ccc3c(c2)C(=O)N([C@@H](C)CO)C[C@@H](C)[C@@H](CN(C)S(=O)(=O)c2ccc(F)cc2)OCCCC[C@H](C)O3)cc1	-0.9	0.4	.	.	.	.	.
COc1ccc(NC(=O)Nc2ccc3c(c2)C(=O)N([C@@H](C)CO)C[C@@H](C)[C@H](CN(C)Cc2ccc(C(F)(F)F)cc2)OCCCC[C@@H](C)O3)cc1	-0.2	0.1	72.0	.	.	.	.
CC(C)C#Cc1ccc([C@@H]2[C@@H](C#N)N(C(=O)C3CCC3)[C@H]2CO)cc1	-1.6	.	?	101.2*	77.2	19.9	32.8*
CC(=O)N(C)C[C@@H]1[C@@H](c2ccc(-c3ccccc3)cc2)[C@H](CO)N1C(=O)C1CC1	0.7	.	-23.8	.	.	.	.
Cc1ccc(-c2cc(C(F)F)n3ncc(C(=O)NCCCN4CCOCC4)c3n2)cc1	.	-0.4	.	.	.	.	.
C[C@@H]1CN([C@H](C)CO)C(=O)c2cc(NC(=O)Nc3ccc(C(F)(F)F)cc3)ccc2O[C@@H](C)CCCCO[C@H]1CN(C)C(=O)C1CCCCC1	0.0	.	121.7*	102.1*	116.7*	15.8	47.0*
